Reference: ChEMBL document CHEMBL4261490, “Exploring the links between peptoid antibacterial activity and toxicity” (Medchemcomm, 2017)
Square brackets hold non-standard residues; d marks the D form. Peptide text beside a SMILES is read from it. Gly(Nα-4-Cl-benzyl) = O=C(O)CNCc1ccc(Cl)cc1; N(4-F-Bzl)Gly = O=C(O)CNCc1ccc(F)cc1; Gly(N-(CH2)6NH2) = NCCCCCCNCC(=O)O; Gly(N-2-aminoethyl) = NCCNCC(=O)O; N(isopentyl)Gly = CC(C)CCNCC(=O)O; Nspe = C[C@H](NCC(=O)O)c1ccccc1; NhArg = N=C(N)NCCCCNCC(=O)O; Nphe = O=C(O)CNCc1ccccc1; Nlys = NCCCCNCC(=O)O

Experiments:
[1] = Selectivity index, ratio of ED50 for human HepG2 cells to MIC for Staphylococcus epidermidis clinical isolate; type: toxicity; settings: read-out: Selectivity Index
[2] = Selectivity index, ratio of ED50 for human HaCaT cells to MIC for Staphylococcus epidermidis clinical isolate; type: toxicity; settings: read-out: Selectivity Index
[3] = Selectivity index, ratio of ED50 for human HepG2 cells to MIC for Staphylococcus aureus 3R7089 strain Oxford/ATCC 9144; type: toxicity; settings: read-out: Selectivity Index
[4] = Selectivity index, ratio of ED50 for human HaCaT cells to MIC for Pseudomonas aeruginosa PAO1 ATCC 15692; type: toxicity; settings: read-out: Selectivity Index
[5] = Selectivity index, ratio of ED50 for human HepG2 cells to MIC for Pseudomonas aeruginosa PAO1 ATCC 15692; type: toxicity; settings: read-out: Selectivity Index
[6] = Selectivity index, ratio of ED50 for human HaCaT cells to MIC for Staphylococcus aureus 3R7089 strain Oxford/ATCC 9144; type: toxicity; settings: read-out: Selectivity Index
[7] = Cytotoxicity against human HaCaT cells assessed as reduction in cell viability pretreated for 1 hr followed by DMEM addition measured after 24 hrs by alamar blue assay; type: cell-based; settings: read-out: ED50
In short: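 HaCaT keratinocytes are grown in DMEM high glucose with 10% FBS and 1% P/S and seeded at 2x10^4 cells/well 24 h before treatment. Compound dilution series run 2–100 µM (5 mM DMSO stocks) in 50 µL for 1 h, then medium is added for 24 h at 37 °C, 5% CO2. alamarBlue is read after 1 h (Ex 540/Em 620). Triplicate, ≥2 occasions; ED50 from dose-response; amphotericin B positive control.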

[8] = Selectivity index, ratio of ED50 for human HaCaT cells to MIC for Escherichia coli K-12 W3110 ATCC 27325; type: toxicity; settings: read-out: Selectivity Index
Pseudomonas aeruginosa = experiment: Antibacterial activity against Pseudomonas aeruginosa PAO1 ATCC 15692 incubated for 16 hrs under shaking condition; type: functional; settings: PAO1 ATCC 15692, 16 h
In short: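 Broth microdilution (Andrews method) in Iso-sensitest broth. Overnight cultures are adjusted to A650 0.07 (0.5 McFarland) and diluted ten-fold. Compounds come from 5 mM DMSO stocks, 2-fold serially diluted, final 2–100 μM in a 1:1 inoculum:compound mix. Incubation is 37 °C for 16 h with shaking. MIC is the lowest concentration giving complete growth inhibition, read by absorbance; triplicate.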

[9] = Selectivity index, ratio of ED50 for human HepG2 cells to MIC for Escherichia coli K-12 W3110 ATCC 27325; type: toxicity; settings: read-out: Selectivity Index
[10] = Cytotoxicity against human HepG2 cells assessed as reduction in cell viability pretreated for 1 hr followed by DMEM addition measured after 24 hrs by alamar blue assay; type: cell-based; settings: read-out: ED50
In short: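 HepG2 cells are kept in DMEM high glucose with 10% heat-inactivated FBS and 1% P/S at 37 °C, 5% CO2, and seeded at 2x10^4 cells/well one day ahead. They are exposed to compounds (100 to 3 µM, from 5 mM DMSO stocks) in 50 µL for 1 h. Medium is then added and cells incubated 24 h. alamarBlue is read after 2 h (Ex 560/Em 600). Triplicate on ≥2 occasions; ED50 from dose-response; DMSO negative control.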

MIC (Pseudomonas aeruginosa) [µM]	Compound	selectivity ratio [1]	selectivity ratio [2]	selectivity ratio [3]	selectivity ratio [4]	selectivity ratio [5]	selectivity ratio [6]	CC50 at 24 h [7] [µM]	selectivity ratio [8]	selectivity ratio [9]	CC50 at 24 h [10] [µM]
	NCCCCNCC(=O)N(CC(=O)N(CC(=O)N(CCCCN)CC(=O)N(CC(=O)N(CC(=O)N(CCCCN)CC(=O)N(CC(=O)N(CC(N)=O)Cc1ccc(Cl)cc1)Cc1ccc(Cl)cc1)Cc1ccc(Cl)cc1)Cc1ccc(Cl)cc1)Cc1ccc(Cl)cc1)Cc1ccc(Cl)cc1 (H-[Nlys][Gly(Nα-4-Cl-benzyl)][Gly(Nα-4-Cl-benzyl)][Nlys][Gly(Nα-4-Cl-benzyl)][Gly(Nα-4-Cl-benzyl)][Nlys][Gly(Nα-4-Cl-benzyl)][Gly(Nα-4-Cl-benzyl)]-NH2)	12	11	8	1	1	7				
	C[C@@H](c1ccccc1)N(CC(N)=O)C(=O)CN(C(=O)CN(CCCCCCN)C(=O)CN(C(=O)CN(C(=O)CN(CCCCCCN)C(=O)CN(C(=O)CN(C(=O)CN(CCCCCCN)C(=O)CN(C(=O)CN(C(=O)CNCCCCCCN)[C@@H](C)c1ccccc1)[C@@H](C)c1ccccc1)[C@@H](C)c1ccccc1)[C@@H](C)c1ccccc1)[C@@H](C)c1ccccc1)[C@@H](C)c1ccccc1)[C@@H](C)c1ccccc1 (H-[Gly(N-(CH2)6NH2)][Nspe][Nspe][Gly(N-(CH2)6NH2)][Nspe][Nspe][Gly(N-(CH2)6NH2)][Nspe][Nspe][Gly(N-(CH2)6NH2)][Nspe][Nspe]-NH2)	21	12	21	0	1	12				
	C[C@@H](c1ccccc1)N(CC(N)=O)C(=O)CN(C(=O)CN(CCCCNC(=N)N)C(=O)CN(C(=O)CN(C(=O)CN(CCCCNC(=N)N)C(=O)CN(C(=O)CN(C(=O)CN(CCCCN)C(=O)CN(C(=O)CN(C(=O)CNCCCCN)[C@@H](C)c1ccccc1)[C@@H](C)c1ccccc1)[C@@H](C)c1ccccc1)[C@@H](C)c1ccccc1)[C@@H](C)c1ccccc1)[C@@H](C)c1ccccc1)[C@@H](C)c1ccccc1 (H-[Nlys][Nspe][Nspe][Nlys][Nspe][Nspe][NhArg][Nspe][Nspe][NhArg][Nspe][Nspe]-NH2)				3		6	> 100	6		
	C[C@@H](c1ccccc1)N(CC(N)=O)C(=O)CN(C(=O)CN(CCCCN)C(=O)CN(C(=O)CN(C(=O)CN(CCCCN)C(=O)CN(C(=O)CN(C(=O)CN(CCCCNC(=N)N)C(=O)CN(C(=O)CN(C(=O)CNCCCCNC(=N)N)[C@@H](C)c1ccccc1)[C@@H](C)c1ccccc1)[C@@H](C)c1ccccc1)[C@@H](C)c1ccccc1)[C@@H](C)c1ccccc1)[C@@H](C)c1ccccc1)[C@@H](C)c1ccccc1 (H-[NhArg][Nspe][Nspe][NhArg][Nspe][Nspe][Nlys][Nspe][Nspe][Nlys][Nspe][Nspe]-NH2)				1		1		1		
> 100	CC(C)CCN(CC(=O)N(CC(N)=O)[C@@H](C)c1ccccc1)C(=O)CN(CCCCNC(=N)N)C(=O)CN(C(=O)CN(CCC(C)C)C(=O)CN(CCCCNC(=N)N)C(=O)CN(C(=O)CN(CCC(C)C)C(=O)CNCCCCNC(=N)N)[C@@H](C)c1ccccc1)[C@@H](C)c1ccccc1 (H-[NhArg][N(isopentyl)Gly][Nspe][NhArg][N(isopentyl)Gly][Nspe][NhArg][N(isopentyl)Gly][Nspe]-NH2)										
	C[C@@H](c1ccccc1)N(CC(N)=O)C(=O)CN(Cc1ccc(F)cc1)C(=O)CN(CCCCN)C(=O)CN(C(=O)CN(Cc1ccc(F)cc1)C(=O)CN(CCCCN)C(=O)CN(C(=O)CN(Cc1ccc(F)cc1)C(=O)CN(CCCCN)C(=O)CN(C(=O)CN(Cc1ccc(F)cc1)C(=O)CNCCCCN)[C@@H](C)c1ccccc1)[C@@H](C)c1ccccc1)[C@@H](C)c1ccccc1	13	10	13			10				
	C[C@@H](c1ccccc1)N(CC(N)=O)C(=O)CN(C(=O)CN(CCCCN)C(=O)CN(C(=O)CN(C(=O)CN(CCCCN)C(=O)CN(C(=O)CN(C(=O)CN(CCCCNC(=N)N)C(=O)CN(C(=O)CN(C(=O)CNCCCCN)[C@@H](C)c1ccccc1)[C@@H](C)c1ccccc1)[C@@H](C)c1ccccc1)[C@@H](C)c1ccccc1)[C@@H](C)c1ccccc1)[C@@H](C)c1ccccc1)[C@@H](C)c1ccccc1 (H-[Nlys][Nspe][Nspe][NhArg][Nspe][Nspe][Nlys][Nspe][Nspe][Nlys][Nspe][Nspe]-NH2)				2		2		2	2	
	NCCCCNCC(=O)N(CC(=O)N(CC(=O)N(CCCCN)CC(=O)N(CC(=O)N(CC(=O)N(CCCCN)CC(=O)N(CC(=O)N(CC(N)=O)Cc1ccc(F)cc1)Cc1ccc(F)cc1)Cc1ccc(F)cc1)Cc1ccc(F)cc1)Cc1ccc(F)cc1)Cc1ccc(F)cc1 (H-[Nlys][N(4-F-Bzl)Gly][N(4-F-Bzl)Gly][Nlys][N(4-F-Bzl)Gly][N(4-F-Bzl)Gly][Nlys][N(4-F-Bzl)Gly][N(4-F-Bzl)Gly]-NH2)	15	33	15			33	> 100	6	3	
	NCCNCC(=O)N(CC(=O)N(CC(=O)N(CCN)CC(=O)N(CC(=O)N(CC(=O)N(CCN)CC(=O)N(CC(=O)N(CC(=O)N(CCN)CC(=O)N(CC(=O)N(CC(N)=O)Cc1ccccc1)Cc1ccccc1)Cc1ccccc1)Cc1ccccc1)Cc1ccccc1)Cc1ccccc1)Cc1ccccc1)Cc1ccccc1 (H-[Gly(N-2-aminoethyl)][Nphe][Nphe][Gly(N-2-aminoethyl)][Nphe][Nphe][Gly(N-2-aminoethyl)][Nphe][Nphe][Gly(N-2-aminoethyl)][Nphe][Nphe]-NH2)	17	17					> 100	8	8	> 100
	C[C@@H](c1ccccc1)N(CC(N)=O)C(=O)CN(C(=O)CN(CCCCN)C(=O)CN(C(=O)CN(C(=O)CN(CCCCNC(=N)N)C(=O)CN(C(=O)CN(C(=O)CN(CCCCN)C(=O)CN(C(=O)CN(C(=O)CNCCCCNC(=N)N)[C@@H](C)c1ccccc1)[C@@H](C)c1ccccc1)[C@@H](C)c1ccccc1)[C@@H](C)c1ccccc1)[C@@H](C)c1ccccc1)[C@@H](C)c1ccccc1)[C@@H](C)c1ccccc1 (H-[NhArg][Nspe][Nspe][Nlys][Nspe][Nspe][NhArg][Nspe][Nspe][Nlys][Nspe][Nspe]-NH2)						2		2	2	
	NCCCCNCC(=O)N(CC(=O)N(CC(=O)N(CCCCN)CC(=O)N(CC(=O)N(CC(=O)N(CCCCN)CC(=O)N(CC(=O)N(CC(=O)N(CCCCN)CC(=O)N(CC(=O)N(CC(N)=O)Cc1ccc(F)cc1)Cc1ccc(F)cc1)Cc1ccc(F)cc1)Cc1ccc(F)cc1)Cc1ccc(F)cc1)Cc1ccc(F)cc1)Cc1ccc(F)cc1)Cc1ccc(F)cc1 (H-[Nlys][N(4-F-Bzl)Gly][N(4-F-Bzl)Gly][Nlys][N(4-F-Bzl)Gly][N(4-F-Bzl)Gly][Nlys][N(4-F-Bzl)Gly][N(4-F-Bzl)Gly][Nlys][N(4-F-Bzl)Gly][N(4-F-Bzl)Gly]-NH2)	30	46	15			23		4	2	
	NCCCCNCC(=O)N(CC(=O)N(CC(=O)N(CCCCN)CC(=O)N(CC(=O)N(CC(=O)N(CCCCN)CC(=O)N(CC(=O)N(CC(=O)N(CCCCN)CC(=O)N(CC(=O)N(CC(N)=O)Cc1ccccc1)Cc1ccccc1)Cc1ccccc1)Cc1ccccc1)Cc1ccccc1)Cc1ccccc1)Cc1ccccc1)Cc1ccccc1 (H-[Nlys][Nphe][Nphe][Nlys][Nphe][Nphe][Nlys][Nphe][Nphe][Nlys][Nphe][Nphe]-NH2)	50	18	33			12		3	8	> 100
	N=C(N)NCCCCNCC(=O)N(CC(=O)N(CC(=O)N(CCCCNC(=N)N)CC(=O)N(CC(=O)N(CC(=O)N(CCCCNC(=N)N)CC(=O)N(CC(=O)N(CC(=O)N(CCCCNC(=N)N)CC(=O)N(CC(=O)N(CC(N)=O)Cc1ccccc1)Cc1ccccc1)Cc1ccccc1)Cc1ccccc1)Cc1ccccc1)Cc1ccccc1)Cc1ccccc1)Cc1ccccc1 (H-[NhArg][Nphe][Nphe][NhArg][Nphe][Nphe][NhArg][Nphe][Nphe][NhArg][Nphe][Nphe]-NH2)		50		4			> 100	17		
